Laboratory results from PubChem BioAssay AID504338 (NMMLSC, 2011).
A number with no mark means an inactive call. Active and inactive are the calls of the source.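 The calls were made as follows: active = GFP response vs DMSO above 150% with enough events counted; inconclusive = fewer than 70 events counted for a yeast strain; inactive = the rest.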

Assay: yeast TOR reporter LAP4-GFP retest – cell-based, third cherry pick, flow cytometry, confirmation (AID 504338);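 also: ratio to plate DMSO wells so 100% equals DMSO level rather than 0%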
Conditions: S. cerevisiae LAP4-GFP strain, 3 h, at 10 µM, hits give high values
How it was run: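 Material: Saccharomyces cerevisiae strain expressing LAP4-GFP fusion protein / Compound: 10 µM, one concentration / Incubation: compound exposure for 3 h at 30 °C / Detection: high-throughput flow cytometry of GFP, single-cell scatter gate / Measure: median GFP fluorescence as percent of plate DMSO-well average / Benchmarks: rapamycin 400 ng/mL high, DMSO low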

| SMILES | GFP response vs DMSO |
| --- | --- |
| O=C(O)c1ccc2cccnc2c1O | 106% |
| Cn1cccc1C(=O)Nc1nc(-c2ccccn2)cs1 | 114% |
| CS(=O)(=O)Oc1ccc(Br)c2cccnc12 | 104% |
| CSc1ccccc1OCc1cc(C(=O)N2CCN(C)C(c3ccccc3)C2)no1 (centres undefined) | 107% |
| Cc1cn2c(N)c(C=C3C=C(Cl)C(=O)C(Cl)=C3)c(=O)nc2s1 | 108% |
| Cc1nc2c(O)cccc2cc1CO | 101% |
| CCN(CC)C(=O)Oc1ccnc2cc(Cl)ccc12 | 101% |
| O=C(O)c1ccc2cccc(O)c2n1 | 100% |
| Nc1ccc(O)c2c1C(=O)c1ccccc1C2=O | 98.6% |
| Cc1ccc(C)c(Nc2ncnc(N)c2[N+](=O)[O-])c1 | 107% |
| COc1ccc(OC)c2c(=O)cc(C(=O)O)[nH]c12 | 104% |
| Brc1ccc2ncnc(NCc3ccccc3)c2c1 | 107% |
| COc1ccccc1OCc1cc(C(=O)N2CCN(C)C(c3ccccc3)C2)no1 (centres undefined) | 106% |
| COc1ccccc1Nc1nc(NCCCN(C)C)nc(N)c1[N+](=O)[O-] | 103% |
| O=C(Nc1cccc2ccccc12)ON=C1CCCCC1 | 112% |
| CC1=CN2C(=N)/C(=C/c3ccc([N+](=O)[O-])o3)C(=O)N=C2S1 | 3330% (active) |
| Cc1cc(C)c2ccc(N)nc2c1O | 97.2% |
| CC1=NNC(=O)/C1=C\c1cn(-c2ccccc2)nc1-c1ccc(F)cc1 | 179% (active) |
| CN1CCN(C(=O)c2cc(COc3ccc(F)cc3Cl)on2)CC1c1ccccc1 (centres undefined) | 103% |
| C/C(=C\C(=O)c1ccccc1)Nc1cccc(O)c1 | 107% |

| SMILES | GFP response vs DMSO |
| --- | --- |
| Cc1ccc(Nc2cc(=O)[nH]c(=O)[nH]2)cc1C | 104% |
| Nc1c(O)ccc2c1C(=O)c1ccccc1C2=O | 101% |
| CS(=O)(=O)c1nc(-c2ccc(F)cc2)cc(C(F)(F)F)n1 | 144% |
| CCN(CC)c1ncnc2ccc(Br)cc12 | 101% |
| Nc1cccc2c1C(=O)c1ccc(Cl)cc1C2=O | 100% |
| COC(=O)COc1c(Cl)cc(Cl)c2ccc(C)nc12 | 107% |
| CNc1nc(N)c([N+](=O)[O-])c(Nc2ccccc2OC)n1 | 111% |
| CC(=O)Nc1ccc(-c2nc3cc(Cl)ccc3o2)cc1 | 104% |
| C/C(=C\C(=O)c1ccccc1)Nc1ccc(O)cc1 | 101% |
| Nc1c(C(=O)O)ccc2c1C(=O)c1ccccc1C2=O | 115% |
| O=C1c2ccccc2C(=O)c2c1cccc2N(CCO)CCO | 100% |
| CCC(C)Nc1nc(N)c([N+](=O)[O-])c(Nc2ccccc2OC)n1 (centres undefined) | 97.2% |
| Cc1ccc2c(C)ccc(O)c2n1 | 101% |
| Cc1cc(C)c(NC(=O)CC(=O)c2ccccc2)c(Cl)c1 | 100% |
| Cn1c(NCCCO)nc2c(c1=O)C1(CCCCC1)Cc1ccccc1-2 | 104% |
| O=C(Nc1ccccc1)O/N=C1/CCCc2occc21 | 107% |
| CNc1nc(N)c([N+](=O)[O-])c(Nc2cccc(Cl)c2)n1 | 131% |
| Nc1cc(C(=O)O)c(N)c2c1C(=O)c1ccccc1C2=O | 106% |
| COc1ccc(OC)c2c(C)cc(C)nc12 | 103% |
